NF-kB expr up: NF-kB expression increase, human neuronal cells; NF-kB reporter expression; stronger effect = higher value; fold change at 12.5 µM; hit rate 1.6% among 190,000; in the data active = fold change above about 3.3
APP 5'UTR act: activates APP 5'UTR luciferase reporter; AID 1276; activation, % at 2 µM; hit rate 1% among 190,000; SH-SY5Y APP 5'UTR luciferase reporter, luminescence; zero percent = DMSO vehicle wells;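 active = activation above a set limit, based on mean plus 3 SD of controls, cut at about 140% in these data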
STAT1 activator: increases IFN-gamma driven STAT1 reporter signal; NIH 3T3 STAT1-luciferase reporter, luminescence; 100% = IFN-gamma alone, no compound; activation (% of control), % at 5.5 µM; hit rate 2.6% among 200,000; AID 932;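 active = activation above the screen-wide mean activation plus 3 SD, cut at about 130% in these data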;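 note: raw ratio to IFN-gamma control signal so 100% means no change and 0% no light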
STAT1 inh: STAT1 signaling inhibition; NIH 3T3 STAT1-luciferase reporter, IFN-gamma, luminescence; hit rate 0.35% among 200,000; inhibition, % at 5.5 µM; AID 920;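 active = inhibition above a set limit, the mean inhibition across all tested compounds plus 3 SD, cut at about 34% in these data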;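 note: 0% = IFN-gamma with DMSO and 100% = IFN-gamma with 300 µM nifuroxazide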
STAT3 activator: increases IL-6 driven STAT3 reporter signal. AID 871. hit rate 0.91% among 190,000. activation (% of control), % at 5.6 µM. U3A cells, IL-6 STAT3-luciferase reporter, luminescence; 100% = signal with IL-6 EC80 alone;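 active = activation above the screen-wide mean of compound activation plus 3 SD, cut at about 130% in these data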;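 note: 0% = background luminescence of wells with medium and substrate only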
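Test system: Human STAT1-deficient U3A cells with stable STAT3-luciferase reporter | Also added: Interleukin-6, 33 ng/mL | Timing: Compound pre-incubation 1 h before IL-6, then 6 h stimulation at 37 °C | Technique: Luciferase reporter luminescence | Read-out: Percent of IL-6-only median luminescence | Benchmarks: IL-6-only wells as 100% reference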
STAT3 inh: STAT3 signaling inhibition. U3A cells, IL-6 STAT3-luciferase reporter, luminescence; host cell line lacks STAT1. inhibition, % at 5.5 µM. hit rate 0.89% among 190,000. AID 862;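 active = inhibition above the mean inhibition across all screened compounds plus 3 SD, cut at about 44% in these data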;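 note: 0% = DMSO only wells and 100% = 100 µM nifuroxazide control wells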
An asterisk follows results filed as active; · = no result shown. Most compounds without a hit are left out; they make up all but 4.9% or so of the library.

SMILES	NF-kB expr up	APP 5'UTR act	STAT1 activator	STAT1 inh	STAT3 activator	STAT3 inh
COc1ccc2oc3ccc(OC)cc3c(=O)c2c1	3.1	66.5	143.8*	-48.7	99.9	11.4
O=S(=O)(c1ccc(N2CCCCCC2)nc1)N1CCCC1	1.41	22.7	102.5	-3.0	106.2	0.6
O=C1/C(=C\Nc2ccc(OC(F)(F)F)cc2)CCN1c1ncccn1	3.22	·	131.1*	-33.7	89.5	18.6
O=C(O)CSc1ccc2ccccc2n1	1.05	6.4	99.2	0.9	97.2	7.4
Cn1cccc1/C=N/N1CCN(c2ccccn2)CC1	0.97	9.8	107.3	-8.2	82.7	23.0
O=C(CCc1ccccc1)Nc1ccccc1F	3.46*	·	144.4*	-45.6	102.2	-2.5
COCn1c(-c2ccc(OC)cc2)nc2ccccc21	2.74	118.2	128.8*	-33.6	97.2	6.4
Cc1ccc(C(=O)N2CCN(c3ccc(NC(=O)COc4ccccc4C)cc3)CC2)cc1	0.58	7.1	98.9	-0.9	78.8	30.9
CN(C)c1ccc(N=Cc2nc(-c3ccccc3)oc2OC(=O)c2ccccc2)cc1	2.04	155.2*	122.0	-20.6	115.5	-22.2
COc1ccc(-c2c(C#N)c(C)nc3c2C(=O)c2ccccc2-3)cc1	1.07	-3.2	96.5	3.9	89.9	15.7
Cn1cc(CNCCN2CCCCC2=O)c(-c2cccc(Cl)c2)n1	1.07	18.4	99.2	0.7	110.3	-5.7
O=C(CSc1nnc(-c2ccccc2Cl)o1)Nc1ccccn1	2.27	129.2	117.3	-20.8	94.3	13.4
CC(C)(C)C(=O)NC(=S)Nc1sc2c(c1C(N)=O)CCC2	2.13	46.0	145.7*	-53.6	106.6	-3.0
Cc1ccc2nc(C)/c(=N\O)c(C)nc2c1	1.41	195.4*	137.1*	-41.5	116.5	-19.5
CCn1c(/C=C2/C(=O)N(C)c3ccccc32)nc2ccccc2c1=O	0.39	-2.4	99.7	0.3	121.5	-17.1
Cc1ccccc1-c1nc2cc(N)ccc2o1	3.95*	63.4	141.3*	-45.4	88.2	19.7
N/C(=N\OC(=O)C12CC3CC(CC(C3)C1)C2)c1ccccn1	1.85	13.9	142.4*	-47.6	111.4	-16.4
CCC(=O)OCC(=O)c1cc(C)n(-c2ccc(Br)cc2)c1C	1.33	13.8	96.8	1.6	99.1	4.8
Cc1cc(NC(=O)CCCn2ccc([N+](=O)[O-])n2)n(Cc2ccc(F)cc2)n1	1.51	19.2	80.2	20.4	98.1	6.6
Clc1ccc2nc(CSc3nnc4ccccn34)cn2c1	3.13	106.6	140.8*	-45.3	104.6	-2.2
c1ccc(-n2ncc3c2ncn2nc(-c4ccco4)nc32)cc1	2	93.4	137.0*	-40.5	86.2	20.4
CCOc1ccc(C(=O)Nc2cccc(C(=O)O)c2)cc1Cl	6.25*	75.7	33.6	70.8*	25.0	93.1*
Cc1cc(C)cc(OCC(=O)OCC(=O)c2ccc3c(c2)NC(=O)CO3)c1	3.6*	·	108.9	-9.7	103.3	-5.6
Cc1ccc(C(=O)OCC(=O)N2CCc3ccccc32)cc1	2.27	9.4	128.9*	-31.7	91.1	14.4
CCc1ccccc1NC(=O)CCCSc1nc2ccccc2s1	1	9.6	108.2	-9.1	107.5	-14.4
SMILES	NF-kB expr up	APP 5'UTR act	STAT1 activator	STAT1 inh	STAT3 activator	STAT3 inh
O=C(Nc1ccc(Cl)cn1)c1ccc([N+](=O)[O-])o1	5.91*	-47.4	101.9	-3.5	93.2	13.2
CCCCOC(=O)Nc1nc2ccc(OC)cc2s1	2.2	31.5	119.0	-20.6	89.8	15.0
COc1ccccc1N1CCN(C(=O)NC23CC4CC(CC(C4)C2)C3)CC1	1.11	5.7	105.2	-5.4	109.5	-12.2
CCN1C(=C2C(=O)c3ccccc3C2=O)C=Cc2ccccc21	1.14	-7.1	111.2	-10.2	104.1	-3.7
COc1ccc2cc(C(c3nnnn3C3CCCC3)N3CCOCC3)c3nnnn3c2c1 (configuration not stated)	1.17	12.8	104.5	-5.2	110.4	-5.8
Cc1noc(C)c1COC(=O)C(c1ccccc1)c1ccccc1	1.15	-8.2	88.3	12.3	94.8	10.6
Cn1c(=O)c2c(nc(NC(Cc3ccccc3)C(=O)O)n2Cc2ccccc2)n(C)c1=O (configuration not stated)	1	6.0	102.3	-2.5	101.3	1.9
COc1cccc(CSc2ccc(S(=O)(=O)N3CCOCC3)cc2C(=O)NCC2CCCO2)c1OC (configuration not stated)	1	-5.3	101.8	-2.9	102.3	8.9
CC(C)n1c(-c2ccc(N(C)C)cc2)nc2ccccc21	1.41	170.4*	126.0	-28.5	110.0	-6.6
O=C1CN2NC(=S)N(c3ccccc3)C2=CN1c1ccc(Cl)cc1	1.03	6.8	104.0	-7.5	103.8	0.4
Cc1ccc(C(O)c2nc3ccccc3n2C(C)C)cc1 (configuration not stated)	0.81	-3.8	98.4	1.8	91.2	13.3
COc1ccccc1NC(=O)CN1CC(=O)Nc2ccccc21	0.93	-2.6	85.8	15.0	134.1*	-33.7
Cn1c(-c2ccccc2)cnc1SCc1nc2ccccc2c(=O)[nH]1	1.78	142.2*	134.3*	-37.2	88.6	18.3
CCN(CC(=O)Nc1ccccc1OC)C(=O)COc1ccc2ccccc2c1	1.05	6.1	98.3	1.9	98.9	-0.9
Cc1cccc(C(=O)N2CCN(Cc3ccc4c(c3)OCO4)CC2)c1	1.02	-3.1	112.1	-13.3	109.0	-6.1
Cn1c(-c2ccc(Br)o2)nc2ccccc21	4.45*	134.9	139.7*	-43.6	91.8	10.7
CC1=C(C(=O)OCC2CCCO2)C(c2ccc(C)cc2)C2=C(CC(C)(C)CC2=O)N1 (configuration not stated)	0.57	29.1	94.7	4.4	101.3	3.1
Cc1nc2ccccc2nc(C)c1=NOCc1cccc(Cl)c1	0.96	15.8	97.7	1.3	·	·
Cc1nnc(SCc2cnc(-c3ccc(C(C)C)cc3)s2)n1C	5.69*	151.5*	66.2	37.0*	50.4	65.2*
Cc1cc(/C=C(\C#N)C(=O)NC2CC2)c(C)[nH]1	2.34	39.5	145.3*	-50.6	132.1	-37.7
CN(C)c1ccc(C(=O)c2ccccc2)cc1	1.75	64.7	119.6	-21.3	100.5	0.9
Nc1nonc1-c1nc2ccccc2n1Cc1ccc(F)cc1Cl	0.95	8.3	134.7*	-38.3	160.5*	-71.6
Cn1nccc1C(=O)Nc1ccc2c(c1)OCCO2	2.14	68.1	116.1	-20.3	89.5	17.1
Cc1ccc(NC(=O)c2cc(Cl)nc3ccccc23)cc1	1	7.0	97.7	2.5	103.0	6.8
COc1ccc(-c2nnc(N(C)C(=O)C3CCOC3)s2)cc1 (configuration not stated)	2.36	157.4*	108.5	-14.7	89.7	15.5
N/C(=N\OC(=O)Cc1cccs1)c1ccccc1	2.3	23.6	137.4*	-40.9	103.7	2.2
